In the library only some 2.6% were active in any assay of this set; here they are far more common.
Hep lipid drop – modulators of hepatic lipid droplet formation; actives 0.4% (n = 240,000); inhibition, % at 6.5 µM; AML12 mouse hepatocytes, oleate lipid droplets, BODIPY imaging; AID 1656;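 active = lipid droplet intensity inhibited by at least 50%, with more than 500 cells counted; inconclusive = wells with under 300 cells, treated as cytotoxic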
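Technique: fluorescence imaging, 20x objective, two fields per well / Assay system: AML12 hepatocytes (mouse) / Measure: % inhibition of lipid droplet signal / Doses: 6.5 µM single-point dosing / Incubation: overnight exposure / Reagent: 100 µM oleic acid challenge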
MEKK3 PB1 HTS – MEKK3-MEK5 PB1 interaction, increase or decrease. binding response (% of control), % at 10 µM. actives 1.4% (n = 290,000). AID 1529. Q99759. bead-based flow cytometry, Alexa488-MEK5 binding to MEKK3; actives lie on both sides; 0 = blocked by unlabeled MEK5, 100 = vehicle;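 active = binding response more than 3 SD above or below the average of its plate-row segment, actives on both sides; inconclusive = wells at one plate position flagged as instrument error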;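 also: Alexa488 bead fluorescence after subtracting the streptavidin-only scavenger bead signal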
Target sequence (Q99759 whole entry, looked up): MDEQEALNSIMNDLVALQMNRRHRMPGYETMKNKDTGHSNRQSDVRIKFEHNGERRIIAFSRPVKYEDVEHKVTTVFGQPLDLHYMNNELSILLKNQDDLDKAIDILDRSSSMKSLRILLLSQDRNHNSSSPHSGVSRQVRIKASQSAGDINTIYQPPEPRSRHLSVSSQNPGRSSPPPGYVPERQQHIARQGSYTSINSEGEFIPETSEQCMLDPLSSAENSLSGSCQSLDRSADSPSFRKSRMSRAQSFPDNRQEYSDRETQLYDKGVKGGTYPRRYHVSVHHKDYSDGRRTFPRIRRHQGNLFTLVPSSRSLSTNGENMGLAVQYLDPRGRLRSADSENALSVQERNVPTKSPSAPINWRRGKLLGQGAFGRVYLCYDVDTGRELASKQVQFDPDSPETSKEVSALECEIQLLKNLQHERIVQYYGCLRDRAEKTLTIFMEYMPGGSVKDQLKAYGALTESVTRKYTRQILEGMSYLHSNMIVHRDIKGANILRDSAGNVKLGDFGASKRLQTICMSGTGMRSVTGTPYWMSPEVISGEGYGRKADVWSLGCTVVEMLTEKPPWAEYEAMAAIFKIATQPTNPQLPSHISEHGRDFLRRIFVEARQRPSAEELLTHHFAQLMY
MEKK2 WT-MEK5 – raises or lowers MEK5 binding to wildtype human MEKK2 PB1 domain; bead flow cytometry, Alexa488-MEK5 binding to MEKK2 WT; actives lie on both sides; binding response (% of control), % at 10 µM; actives 1.1% (n = 290,000); in the data active = binding response below about 67% or above about 130%; inconclusive = no clear call, values can overlap the other calls; inactive = in between
MEKK2mut PB1 HTS – signal of MEK5 binding to mutant human MEKK2 PB1 domain. bead flow cytometry, Alexa488-MEK5 binding to MEKK2 mutant. percent response, % at 10 µM. actives 0.35% (n = 290,000); in the data active = percent response above about 24%, passing the limit was not always enough
MEKK2wt confirm – raises or lowers MEK5 binding to wildtype human MEKK2, retest | bead flow cytometry, Alexa488-MEK5 binding to MEKK2 WT; actives lie on both sides | binding response (% of control), % at 10 µM | actives 2.4% (n = 5,900) | AID 1892 | shares compounds with MEKK3 PB1 HTS; in the data active = binding response below about 16% or above about 210%; inactive = in between
MEKK2mut-MEK5 – signal of MEK5 binding to mutant human MEKK2, retest | shares compounds with MEKK3 PB1 HTS | bead flow cytometry, Alexa488-MEK5 binding to MEKK2 mutant | percent response, % at 10 µM | actives 2% (n = 5,900); in the data active = percent response mostly above about 71%, no sharp cut-off; inactive = mostly below about 38%;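 also: higher means compound restores mutant binding toward wildtype level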
MEKK3-MEK5 inh – confirmation of inhibitors of MEK5 binding to human MEKK3; AID 1894; bead flow cytometry, Alexa488-MEK5 binding to MEKK3; active compounds read low; shares compounds with MEKK3 PB1 HTS; actives 1.8% (n = 5,900); binding response (% of control), % at 10 µM;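 active = binding response below 72% of control, or above a set upper limit, though filed actives all read lower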;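 also: 100% = DMSO only wells and 0% = binding blocked by excess unlabeled MEK5; lower values mean stronger disruption of MEK5 binding to MEKK3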
* hit, by the source's call; ? = inconclusive; nt = no result shown; [ ] = dose if it differs, or a comment.

SMILES	Hep lipid drop	MEKK3 PB1 HTS	MEKK2 WT-MEK5	MEKK2mut PB1 HTS	MEKK2wt confirm	MEKK2mut-MEK5	MEKK3-MEK5 inh
Nn1cnc2c(c1=O)C1(CCCCC1)Cc1ccccc1-2	2	141*	106	0	99	1	104
COc1cc2nc(Nc3ccc(C)c(Cl)c3)nc(N)c2cc1OC	29	105	181*	50*	198	65	105
CCN(CC)CCNC(=O)c1cc2c(s1)-c1ccccc1SC2	-1	107	146*	25*	129	13	105
Cc1ccc(-c2nnc(-n3nc(C)cc3C)c3ccccc23)cc1	3	137*	104	0	95	-5	100
CCCOC(=O)c1ccc(OCC(O)CN2CCN(C(=O)c3ccccc3)CC2)cc1 (stereo not drawn)	nt	109	115	27*	101	1	105
NC(=O)c1ccc(-n2nnnc2SCC(=O)Nc2ccccc2)cc1	20	105	104	2	nt	nt	nt
O=C(NC(=S)N1CCOCC1)C12CC3CCC(CC(C3)C1)C2	3	100	110	10	nt	nt	nt
Cc1ccc(NC(=O)Cn2cc(C(=O)C3CC3)c3ccccc32)cc1	46	99	98	-2	nt	nt	nt
Clc1ccccc1-c1nnc(-c2ccc3c(c2)OCO3)o1	-6	91	81	-15	nt	nt	nt
CSc1ccccc1OCc1cc(C(=O)NCCC2=CCCCC2)no1	-6	101	98	4	nt	nt	nt
Clc1ccc(OCCCN2CCc3ccccc3C2)c(Br)c1	-1	105	134*	20	102	-1	101
Cc1cc(N/N=C/c2ccc(N(C)C)cc2)nc(NCc2ccccc2)n1	6	103	229*	75*	247*	89*	117
CC(C)C(NC(=O)c1ccccc1F)C(=O)NCc1ccc(F)cc1 (stereo not drawn)	-6	99	100	0	nt	nt	nt
Cc1ccc(-c2[nH]c3ccccc3c2SCCNC(=O)c2cc3ccccc3oc2=O)cc1	22	94	96	1	nt	nt	nt
NC(N)=N/N=C/c1ccc(Cl)cc1Cl	8	129*	155*	42	122	18	108
Cc1ccc(S(=O)(=O)NCCn2cnc([N+](=O)[O-])n2)cc1	1	99	94	-1	nt	nt	nt
O=C(/C=C/c1ccccc1Cl)Nc1ccc(-c2nnc3n2CCCCC3)cc1	18	137*	102	1	103	5	107
Nc1nc(-c2cc(-c3ccccc3)no2)cs1	23	108	111	8	nt	nt	nt
CCOC(=O)C(=CN(CCc1ccccc1)CC(=O)OC)C(=O)OCC	nt	98	95	-4	nt	nt	nt
O=c1[nH]nc(CNc2ccc(C(F)(F)F)cc2)c2ccccc12	14	109	103	0	nt	nt	nt
CCC(=O)Nc1cccc(NC(=O)c2ccc(C)cc2Cl)c1	8	114	108	-6	nt	nt	nt
COc1ccc(Nc2nc(-c3ccccc3)c(C(=O)Nc3cccnc3)s2)cc1	2	101	98	-2	nt	nt	nt
Cc1ccc(S(=O)(=O)NC(=O)Nc2nnc(C)s2)cc1	-1	0.0*[inhibitor]	0.0*[inhibitor]	-16	100	5	98
O=C(O)C(Cc1cc(Cl)ccc1Cl)Sc1nc2ccccc2[nH]1 (stereo not drawn)	-17	135*	129	25	98	-13	96
O=C(O)CSc1nc(SCc2ccccc2Cl)nc2c1CCCC2	24	122*	125	10	103	0	103
SMILES	Hep lipid drop	MEKK3 PB1 HTS	MEKK2 WT-MEK5	MEKK2mut PB1 HTS	MEKK2wt confirm	MEKK2mut-MEK5	MEKK3-MEK5 inh
COc1cc2c(cc1NC(=S)Nc1cccc(C(F)(F)F)c1)oc1ccccc12	5	102	153*	19	126	-7	101
O=C(CN1C(=O)c2ccccc2S1(=O)=O)NCc1ccc2c(c1)OCO2	8	104	99	5	nt	nt	nt
O=C(CC(Nc1cccc(Cl)c1Cl)C(=O)O)c1ccccc1 (stereo not drawn)	-4	123	111	1	nt	nt	nt
Cc1ccc(C(=O)N2CCN=C2SCc2ccc([N+](=O)[O-])cc2)cc1C	-9	64*[inhibitor]	82	-4	96	-2	98
C=CCN1C(=O)/C(=C/c2ccc(-c3ccc(F)cc3)o2)SC1=S	16	49*[inhibitor]	18*[inhibitor]	-10	26	-32	62*
Cc1ccc(C(=O)N2CCC(C)CC2)cc1NC1=NC2CS(=O)(=O)CC2S1 (stereo not drawn)	1	104	106	5	nt	nt	nt
CCOC(=O)C1CCCN(C2=NC(=O)/C(=C/c3ccc(N(C)C)cc3)S2)C1 (stereo not drawn)	-5	90	87	-4	nt	nt	nt
Cc1ccc(Nc2nc(N3CCOCC3)c3ccccc3n2)cc1	nt	103	100	4	nt	nt	nt
COC(=O)Cn1c(=NC(=O)c2ccc(OC)cc2)sc2cc(OC)ccc21	4	98	102	4	nt	nt	nt
COc1cc(/C=N/NC(=O)c2ccc(Cl)cc2)ccc1OCC(=O)N1CC(C)OC(C)C1 (stereo not drawn)	-4	52*[inhibitor]	74	-4	102	1	103
O=C(NNc1ccc(Cl)cc1)c1c(F)cccc1Cl	9	101	102	7	nt	nt	nt
COc1ccc(/C=N/NC(=O)CSc2n[nH]c(=O)[nH]c2=O)cc1	-6	74*[inhibitor]	103	0	103	1	102
O=C(/C(=N/N=C/c1ccc(O)c(O)c1O)c1ccccc1)c1ccccc1	10	136*	104	0	96	-9	101
NCCCCCc1nnc(SCc2ccc(Cl)c(Cl)c2)o1	nt	106	111	11	nt	nt	nt
CC1CCN(CCOCCOc2ccc(Cl)cc2Br)CC1	nt	106	147*	21	158	28	110
CS(=O)(=O)N1N=C(c2ccc(Br)cc2)CC1c1ccc2c(c1)OCO2 (stereo not drawn)	nt	94	14*	83*	103	-2	96
CCc1ccccc1NC(=O)CCc1c(C)nc(SC)nc1C	-2	99	97	-1	nt	nt	nt
COC(=O)C1=C(C(=O)OC)C(c2cc(Cl)ccc2O)c2sc(=O)[nH]c2S1 (stereo not drawn)	nt	104	104	6	nt	nt	nt
CC(C)(C)c1ccc(Cn2nnc3c(=O)[nH]c(C4CCCN(C(=O)c5cccs5)C4)nc32)cc1 (stereo not drawn)	-3	100	94	-1	nt	nt	nt
FC(F)(F)c1ccc(N2CCN(c3ncnc4c3nnn4Cc3ccccc3Cl)CC2)cc1	-3	109	105	4	nt	nt	nt
C#CCn1cc(C=C2C(=O)c3ccccc3C2=O)c2ccccc21	0	36*[inhibitor]	80	-1	91	-4	101
Cc1cc(C)c2cc(C#N)c(N3CCCN(C(=S)NCCCN(C)C)CC3)nc2c1	-13	99	120	32*	119	3	99
Clc1cccc(CNCCCSc2ncccn2)c1	3	114	139*	27*	126	19	111
COc1cc2c(cc1OC)C(c1ccc(-c3ccc(Cl)c(Cl)c3)o1)=NCC2	-4	105	149*	28	152	49	113

Screens (PubChem)
